Ki and Activity data for 34 molecules are collected here from ChEMBL document CHEMBL1148732, “New 2-arylpyrazolo[3,4-c]quinoline derivatives as potent and selective human A3 adenosine receptor antagonists. Synthesis, pharmacological evaluation, and ligand-receptor modeling studies” (J Med Chem, 2007).

Common to all, as to assay type: cell-based
One test addresses T1, Adenosine receptor A3 (Homo sapiens, UniProt P0DMS8).
T1 sequence (P0DMS8 whole entry): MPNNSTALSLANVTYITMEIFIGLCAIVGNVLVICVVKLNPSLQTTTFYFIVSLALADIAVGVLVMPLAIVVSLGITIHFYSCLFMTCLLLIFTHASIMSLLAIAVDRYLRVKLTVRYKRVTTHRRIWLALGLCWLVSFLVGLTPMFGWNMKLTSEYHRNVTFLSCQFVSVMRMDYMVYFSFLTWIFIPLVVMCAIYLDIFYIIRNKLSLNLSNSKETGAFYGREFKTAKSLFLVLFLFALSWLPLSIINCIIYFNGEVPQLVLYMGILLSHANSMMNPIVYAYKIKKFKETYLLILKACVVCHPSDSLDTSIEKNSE
As to the kind of experiment: Displacement of [125I]AB-MECA from human adenosine A3 receptor expressed in CHO cells. Summed up:
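Five displacer concentrations, each in triplicate. IC50 by nonlinear regression, converted to Ki with Cheng-Prusoff. Means ± SEM of four separate assays.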
Background: Loss of bound radioactivity is the signal in a displacement assay; it reports binding, not function.

Test [1] concerns the target T2, Adenosine receptor A1 (Homo sapiens) (UniProt P30542).
T2 sequence (whole entry): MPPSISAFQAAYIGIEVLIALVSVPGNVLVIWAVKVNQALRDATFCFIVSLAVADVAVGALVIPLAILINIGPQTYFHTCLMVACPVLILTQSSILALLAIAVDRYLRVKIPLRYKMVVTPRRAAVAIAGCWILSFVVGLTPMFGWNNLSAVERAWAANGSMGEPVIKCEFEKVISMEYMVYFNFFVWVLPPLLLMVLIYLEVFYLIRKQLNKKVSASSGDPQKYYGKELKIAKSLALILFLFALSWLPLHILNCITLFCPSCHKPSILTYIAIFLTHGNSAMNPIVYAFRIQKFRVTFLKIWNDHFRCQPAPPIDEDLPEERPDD
Description: Displacement of [3H]DPCPX from human adenosine A1 receptor expressed in CHO cells at 10 uM.

For test [2], the target named is T3, Adenosine receptor A2a (Homo sapiens, UniProt P29274). As to the kind of experiment: Displacement of [3H]NECA from human adenosine A2A receptor expressed in CHO cells at 10 uM.
T3 sequence (P29274 whole entry): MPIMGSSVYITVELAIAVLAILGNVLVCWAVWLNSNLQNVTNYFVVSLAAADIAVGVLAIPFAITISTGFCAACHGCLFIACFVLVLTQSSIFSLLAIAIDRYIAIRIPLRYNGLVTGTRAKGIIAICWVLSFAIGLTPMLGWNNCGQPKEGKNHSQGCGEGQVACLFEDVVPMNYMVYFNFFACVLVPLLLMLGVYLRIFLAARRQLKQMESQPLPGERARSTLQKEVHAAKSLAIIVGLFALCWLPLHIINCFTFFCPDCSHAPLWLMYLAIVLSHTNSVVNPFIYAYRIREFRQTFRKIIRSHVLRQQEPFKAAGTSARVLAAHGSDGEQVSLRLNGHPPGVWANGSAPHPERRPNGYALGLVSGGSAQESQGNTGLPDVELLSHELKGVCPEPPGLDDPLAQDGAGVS
In another test the target is T4, Adenosine receptor A1 (Homo sapiens, UniProt P30542).
T4 sequence (P30542 whole entry): T2 sequence (whole entry)
As to the kind of experiment: Displacement of [3H]DPCPX from human adenosine A1 receptor expressed in CHO cells. In outline: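 Five concentrations in triplicate. IC50 by nonlinear regression, converted to Ki with Cheng-Prusoff. Means ± SEM of four assays.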

The target in test [3] is T3, Adenosine receptor A2a. Description: Displacement of [3H]NECA from human adenosine A2A receptor expressed in CHO cells.
Test [4] deals with T5, Adenosine receptor A3 (Homo sapiens) (UniProt P0DMS8).
T5 sequence (whole entry): T1 sequence (P0DMS8 whole entry)
Description: Displacement of [125I]AB-MECA from human adenosine A3 receptor expressed in CHO cells at 1 uM.

The term Ki denotes the equilibrium dissociation constant of an inhibitor or competing ligand from its target. Low readings indicate higher affinity, high ones lower affinity. `Cc1cccc(-n2cc3c(n2)c(N(C(=O)c2ccccc2)C(=O)c2ccccc2)nc2ccccc23)c1`: at Adenosine receptor A3, the Ki is 23.2 nM. In addition, the results for the Activity (in test [1]; on Adenosine receptor A2a [2]) were 42% and 20%, respectively.

At Adenosine receptor A3, `Cc1ccc(-n2cc3c(n2)c(NC(=O)NCc2ccccc2)nc2ccccc23)cc1` gave a Ki of 257 nM. The Activity in test [1] worked out at 5%; on Adenosine receptor A2a [2] it was 39%.

`Cc1ccc(-n2cc3c(n2)c(N)nc2ccccc23)cc1`: the Ki at Adenosine receptor A1 came to 45 nM; on Adenosine receptor A2a [3], 329 nM.

Take `O=c1[nH]c2ccccc2c2cn(-c3ccc([N+](=O)[O-])cc3)nc12`: the figures for the Ki on Adenosine receptor A3 and on Adenosine receptor A1 were 85.5 nM and 357 nM, respectively. The Activity at Adenosine receptor A2a [2] came to 0%.

As to `COc1ccc(-n2cc3c(n2)c(NC(=O)NCc2ccccc2)nc2ccccc23)cc1`, the Activity in test [4] was found to be 40%; in test [1] it was 43%; on Adenosine receptor A2a [2], 0%.

Turning to `O=C(Cc1ccccc1)Nc1nc2ccccc2c2cn(-c3ccccc3)nc12`, the Activity came out at 5% in test [1] and 15% at Adenosine receptor A2a [2].

Turning to `COc1ccc(-n2cc3c(n2)c(NC(=O)C(c2ccccc2)c2ccccc2)nc2ccccc23)cc1`, on Adenosine receptor A3, the Ki is 9 nM. Further, the Activity turned out to be 47% in test [1] and 0% at Adenosine receptor A2a [2].

With `O=c1[nH]c2ccccc2c2cn(Cc3ccccc3)nc12`, the Ki on Adenosine receptor A3 came to 74.5 nM. For the same molecule, the Activity came out at 8% in test [1] and 32% at Adenosine receptor A2a [2].

For `Nc1nc2ccccc2c2cn(-c3ccccc3)nc12`, on Adenosine receptor A1, the Ki worked out at 659 nM.

On to `Cc1cccc(-n2cc3c(n2)c(N)nc2ccccc23)c1`, for which the Ki at Adenosine receptor A1 is 21 nM; at Adenosine receptor A2a [3] it was 228 nM.

`COc1ccc(-n2cc3c(n2)c(N)nc2ccccc23)cc1`: the affinity at Adenosine receptor A1, expressed as Ki, was 40 nM.

Molecule `Cc1ccc(-n2cc3c(n2)c(NC(=O)C(c2ccccc2)c2ccccc2)nc2ccccc23)cc1` returned a Ki at Adenosine receptor A3 of 11.5 nM. Further, the values for the Activity (in test [1]; at Adenosine receptor A2a [2]) were 32% and 3%, respectively.

Consider `COc1ccc(-n2cc3c(n2)c(NC(C)=O)nc2ccccc23)cc1`, for which the Ki on Adenosine receptor A3 was 102 nM; at Adenosine receptor A1, 2880 nM. The same molecule yielded an Activity on Adenosine receptor A2a [2] of 0%.

Consider `Cc1cccc(-n2cc3c(n2)c(=O)[nH]c2ccccc23)c1`, for which the affinity on Adenosine receptor A1 corresponds to a Ki of 12 nM. For the same molecule, at Adenosine receptor A2a [2], the Activity was 46%.

Take `CC(=O)Nc1nc2ccccc2c2cn(-c3ccc(C)cc3)nc12`: the Ki at Adenosine receptor A3 came out at 123 nM; at Adenosine receptor A1, 455 nM; on Adenosine receptor A2a [3] it was 1500 nM.

`Cc1ccc(-n2cc3c(n2)c(=O)[nH]c2ccccc23)cc1`: on Adenosine receptor A1, the Ki amounted to 29 nM. The same molecule gave an Activity at Adenosine receptor A2a [2] of 44%.

With `Cc1cccc(-n2cc3c(n2)c(NC(=O)Cc2ccccc2)nc2ccccc23)c1`, the results for the Ki at Adenosine receptor A3 and on Adenosine receptor A1 were 3.9 nM and 60 nM, respectively. This molecule also registered an Activity on Adenosine receptor A2a [2] of 24%.

For `CC(=O)Nc1nc2ccccc2c2cn(-c3ccccc3)nc12`, the Activity in test [1] amounted to 0%; at Adenosine receptor A2a [2], 3%.

`Cc1ccc(-n2cc3c(n2)c(N(C(=O)c2ccccc2)C(=O)c2ccccc2)nc2ccccc23)cc1` returned a Ki at Adenosine receptor A3 of 30 nM. Besides, the results for the Activity (in test [1]; on Adenosine receptor A2a [2]) were 32% and 0%, respectively.

Take `COc1ccc(-n2cc3c(n2)c(NC(=O)c2ccccc2)nc2ccccc23)cc1`: the Ki at Adenosine receptor A3 turned out to be 3.4 nM; at Adenosine receptor A1, 250 nM. Further, at Adenosine receptor A2a [2], the Activity is 39%.

Consider `Cc1ccc(-n2cc3c(n2)c(NC(=O)c2ccccc2)nc2ccccc23)cc1`, for which the figures for the Ki on Adenosine receptor A3 and on Adenosine receptor A1 were 4.4 nM and 629 nM, respectively. The molecule further returned an Activity at Adenosine receptor A2a [2] of 26%.

Turning to `O=c1[nH]c2ccccc2c2cn(-c3ccccc3)nc12`, the Ki at Adenosine receptor A1 worked out at 203 nM. For the same molecule, the Activity on Adenosine receptor A2a [2] amounted to 43%.

As to `Cc1ccc(-n2cc3c(n2)c(NC(=O)Cc2ccccc2)nc2ccccc23)cc1`, the Ki at Adenosine receptor A3 was 5.6 nM. Besides, the Activity was found to be 55% in test [1] and 21% at Adenosine receptor A2a [2].

Take `Cc1cccc(-n2cc3c(n2)c(NC(=O)C(c2ccccc2)c2ccccc2)nc2ccccc23)c1`: the Ki at Adenosine receptor A3 amounted to 14 nM; on Adenosine receptor A1, 559 nM. The same molecule registered an Activity at Adenosine receptor A2a [2] of 4%.

Take `O=C(NCc1ccccc1)Nc1nc2ccccc2c2cn(-c3ccccc3)nc12`: the figures for the Activity (in test [1]; on Adenosine receptor A2a [2]) were 0% and 3%, respectively.

On Adenosine receptor A1, `COc1ccc(-n2cc3c(n2)c(=O)[nH]c2ccccc23)cc1` yielded a Ki of 176 nM. This molecule also returned an Activity on Adenosine receptor A2a [2] of 25%.

Take `COc1cccc(-n2cc3c(n2)c(=O)[nH]c2ccccc23)c1`: the values for the Ki on Adenosine receptor A3 and on Adenosine receptor A1 were 7.3 nM and 14 nM, respectively. The molecule also showed an Activity on Adenosine receptor A2a [2] of 52%.

Regarding `COc1ccc(-n2cc3c(n2)c(NC(=O)Cc2ccccc2)nc2ccccc23)cc1`, the Ki on Adenosine receptor A3 was found to be 4.5 nM; at Adenosine receptor A1 it was 201 nM. Also, the Activity on Adenosine receptor A2a [2] is 51%.

Regarding `O=C(Nc1nc2ccccc2c2cn(-c3ccccc3)nc12)c1ccccc1`, the results for the Activity (in test [1]; on Adenosine receptor A2a [2]) were 0% and 9%, respectively.

For `Cc1cccc(-n2cc3c(n2)c(NC(=O)NCc2ccccc2)nc2ccccc23)c1`, the Ki stood at 3.35 nM on Adenosine receptor A3 and 6800 nM at Adenosine receptor A1. The molecule also returned an Activity on Adenosine receptor A2a [2] of 20%.

Take `O=C(c1ccccc1)N(C(=O)c1ccccc1)c1nc2ccccc2c2cn(-c3ccccc3)nc12`: the Ki on Adenosine receptor A3 came to 6.1 nM. Besides, the Activity (in test [1]; at Adenosine receptor A2a [2]) was 0% each time.

On to `CC(=O)Nc1nc2ccccc2c2cn(-c3cccc(C)c3)nc12`, for which the Ki on Adenosine receptor A3 is 31 nM; at Adenosine receptor A1, 203 nM. For the same molecule, the Activity at Adenosine receptor A2a [2] was 10%.

Regarding `COc1cccc(-n2cc3c(n2)c(N)nc2ccccc23)c1`, the inhibition constant (Ki) came out at 229 nM at Adenosine receptor A3, 32 nM at Adenosine receptor A1 and 486 nM at Adenosine receptor A2a [3].

With `Cc1cccc(-n2cc3c(n2)c(NC(=O)c2ccccc2)nc2ccccc23)c1`, the Ki at Adenosine receptor A3 was determined as 4.3 nM; at Adenosine receptor A1, 57 nM; on Adenosine receptor A2a [3] it was 2860 nM.
